Experimental data published in ChEMBL document CHEMBL1268877, “Novel rhodanine derivatives induce growth inhibition followed by apoptosis” (Bioorg Med Chem Lett, 2010).
The source made the active and inactive calls. The rule behind the calls is not given here.

Assays:
CCRF-CEM [1] = assay: Cytotoxicity against human CEM cells after 48 hrs by trypan blue assay; format: functional, cell-based
Procedure, shortened: (§1)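 Trypan blue exclusion on CEM T-cell leukemia cells given 10, 50, 100 or 250 µM compound (DMSO as vehicle control); live cells counted every 24 h after addition until control culture reached stationary phase; independent experiments; IC50 estimated at 48 and 72 h.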

CCRF-CEM [2] = assay: Cytotoxicity against human CEM cells after 72 hrs by trypan blue assay; format: functional, cell-based; procedure, shortened: as §1
CCRF-CEM [3] = assay: Cytotoxicity against human CEM cells at 10 to 250 uM by trypan blue assay; format: functional, cell-based; details: TDE = time-dependent effect; procedure, shortened: as §1
CCRF-CEM [4] = assay: Cytotoxicity against human CEM cells after 6 days by trypan blue assay; format: functional, cell-based; procedure, shortened: as §1
CCRF-CEM [5] = assay: Cytotoxicity against human CEM cells at 250 uM after 6 days by trypan blue assay; format: functional, cell-based; procedure, shortened: as §1
CCRF-CEM [6] = assay: Cytotoxicity against human CEM cells at 10 uM after 24 to 48 hrs by MTT assay; format: functional, cell-based
Procedure, shortened: (§2)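 CEM T-cell leukemia cells cultured with 10, 50, 100 and 250 µM compound (DMSO vehicle control), harvested after 24 and 48 h for MTT assay; percent viable cells calculated taking DMSO-treated cells as 100%; SD from three independent experiments.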

[7] = Cytotoxicity against human 8E5 cells at 250 uM after 24 to 48 hrs by MTT assay; format: cell-based
CCRF-CEM [8] = assay: Cytotoxicity against human CEM cells at 10 to 250 uM by LDH release assay; format: functional, cell-based; details: TDE = time-dependent effect
Procedure, shortened: (§3)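 LDH release measured at 490 nm from CEM cells exposed to 10, 50, 100 and 250 µM compound for 24, 48 and 72 h; expressed as percent LDH release; SD from three independent experiments.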

CCRF-CEM [9] = assay: Cytotoxicity against human CEM cells after 24 to 72 hrs by LDH release assay; format: functional, cell-based; procedure, shortened: as §3
CCRF-CEM [10] = assay: Antiproliferative activity against human CEM cells assessed as inhibition of [3H]thymidine incorporation at 10 to 250 uM after 24 to 48 hrs by scintillation counting; format: functional, cell-based
Procedure, shortened: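 [3H]-thymidine added to CEM T-cell leukemia cells treated with 10, 50, 100 or 250 µM compound; radioactive counts per minute (cpm) calculated and plotted; data from independent experiments.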

CCRF-CEM [11] = assay: Induction of cell cycle arrest in human CEM cells assessed as accumulation at subG1 phase at 10 to 250 uM after 48 hrs by propidium iodide staining-based FACS analysis; format: functional
Procedure, shortened: (§4)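 CEM cells treated 48 h with 10, 20, 50, 100 or 250 µM compound or DMSO vehicle, then fixed, stained with propidium iodide and analysed by flow cytometry (10,000 cells per sample); percent cells in subG1, G1, S and G2/M quantified; SD from three independent experiments.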

CCRF-CEM [12] = assay: Induction of cell cycle arrest in human CEM cells assessed as decrease in accumulation at G2/M phase at 10 to 250 uM after 48 hrs by propidium iodide staining-based FACS analysis; format: functional; procedure, shortened: as §4
CCRF-CEM [13] = assay: Induction of cell cycle arrest in human CEM cells assessed as decrease in accumulation at G1 phase at 10 to 250 uM after 48 hrs by propidium iodide staining-based FACS analysis; format: functional; procedure, shortened: as §4
CCRF-CEM [14] = assay: Induction of cell cycle arrest in human CEM cells assessed as accumulation at S phase at 10 to 50 uM after 48 hrs by propidium iodide staining-based FACS analysis; format: functional; procedure, shortened: as §4
CCRF-CEM [15] = assay: Induction of apoptosis in human CEM cells assessed as chromosomal DNA fragmentation at 20 uM after 72 hrs by agarose gel electrophoresis; format: functional, cell-based
Procedure, shortened: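 Chromosomal DNA extracted from CEM cells treated with 20 µM compound and harvested at 12, 24, 36, 48 and 72 h (DMSO control), then resolved on 1% agarose gel beside a 2-log DNA ladder.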

CCRF-CEM [16] = assay: Cytotoxicity against human CEM cells assessed as mild induction of ROS production at 20 uM after 4 hrs by H2DCFDA staining-based flow cytometry; format: functional, cell-based
Procedure, shortened: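 CEM cells treated with 20 µM compound for 1, 2 and 4 h; ROS production quantified by flow cytometry, with unstained and dye-stained cells as references and H2O2 as positive control.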

CCRF-CEM [17] = assay: Cytotoxicity against human CEM cells at 10 to 250 uM after 24 to 48 hrs by MTT assay; format: functional, cell-based; procedure, shortened: as §2
[18] = Cytotoxicity against human 8E5 cells at 10 to 250 uM after 24 to 48 hrs by MTT assay; format: cell-based

SMILES | IC50 (CCRF-CEM [1]) [µM] | IC50 (CCRF-CEM [2]) [µM] | Activity (CCRF-CEM [3]) | Activity (CCRF-CEM [4]) | Activity (CCRF-CEM [5]) | Activity (CCRF-CEM [6]) | Activity [7] | Activity (CCRF-CEM [8]) | Activity (CCRF-CEM [9]) | inhibition (CCRF-CEM [10]) | Activity (CCRF-CEM [11]) | Activity (CCRF-CEM [12]) | Activity (CCRF-CEM [13]) | Activity (CCRF-CEM [14]) | Activity (CCRF-CEM [15]) | Activity (CCRF-CEM [16]) | Activity (CCRF-CEM [17]) | Activity [18]
CCN1C(=O)/C(=C\c2ccccc2)SC1=S | 8 | 6 | tde | Dose-dependent effect | Active | Active | Toxic | tde | Dose-dependent effect | Active | Active | Active | Active | Active | Active | Active | – | –
CCN1C(=O)C(=C(C)C)OC1=S | 80 | 50 | tde | Dose-dependent effect | Active | – | – | – | – | – | – | – | – | – | – | – | Active | Non-toxic
CC(C)=C1C(=O)N(C)C(=S)N1C | 70 | 40 | tde | Dose-dependent effect | Active | – | – | – | – | – | – | – | – | – | – | – | Active | Non-toxic
